pIC50: −log10 of the molar value.
Columns and labels:
[1] = biological target: DNA polymerase beta (Mus musculus) (UniProt Q8K409); test: The logarithm of the reciprocal of the concentration which produces 50% inhibition of mammalian beta DNA polymerase.
Outline: (§1)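 Mammalian α or β DNA polymerase in 100 µL reaction: enzyme in 50% glycerol, 1 mM DTT, 0.5 M KCl, Tris-HCl pH 7.5; Me2SO compound; cocktail with MnCl2, NaF, [3H]dGTP, poly(2'-O-methylC)·d(pG)12-18 template. Compound added first, then enzyme, then cocktail; 45 min at 37 °C. Product radioactivity, background-corrected against Me2SO controls; 50% concentration from triplicate five-dose curves, 10^-3–10^-7 M, expressed as log(1/C).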

[2] = biological target: Gag-Pol polyprotein (Woolly monkey sarcoma virus) (UniProt P03359); test: Inhibition of simian sarcoma virus reverse transcriptase
Sequence of Gag-Pol polyprotein (Woolly monkey sarcoma virus) (P03359 whole entry): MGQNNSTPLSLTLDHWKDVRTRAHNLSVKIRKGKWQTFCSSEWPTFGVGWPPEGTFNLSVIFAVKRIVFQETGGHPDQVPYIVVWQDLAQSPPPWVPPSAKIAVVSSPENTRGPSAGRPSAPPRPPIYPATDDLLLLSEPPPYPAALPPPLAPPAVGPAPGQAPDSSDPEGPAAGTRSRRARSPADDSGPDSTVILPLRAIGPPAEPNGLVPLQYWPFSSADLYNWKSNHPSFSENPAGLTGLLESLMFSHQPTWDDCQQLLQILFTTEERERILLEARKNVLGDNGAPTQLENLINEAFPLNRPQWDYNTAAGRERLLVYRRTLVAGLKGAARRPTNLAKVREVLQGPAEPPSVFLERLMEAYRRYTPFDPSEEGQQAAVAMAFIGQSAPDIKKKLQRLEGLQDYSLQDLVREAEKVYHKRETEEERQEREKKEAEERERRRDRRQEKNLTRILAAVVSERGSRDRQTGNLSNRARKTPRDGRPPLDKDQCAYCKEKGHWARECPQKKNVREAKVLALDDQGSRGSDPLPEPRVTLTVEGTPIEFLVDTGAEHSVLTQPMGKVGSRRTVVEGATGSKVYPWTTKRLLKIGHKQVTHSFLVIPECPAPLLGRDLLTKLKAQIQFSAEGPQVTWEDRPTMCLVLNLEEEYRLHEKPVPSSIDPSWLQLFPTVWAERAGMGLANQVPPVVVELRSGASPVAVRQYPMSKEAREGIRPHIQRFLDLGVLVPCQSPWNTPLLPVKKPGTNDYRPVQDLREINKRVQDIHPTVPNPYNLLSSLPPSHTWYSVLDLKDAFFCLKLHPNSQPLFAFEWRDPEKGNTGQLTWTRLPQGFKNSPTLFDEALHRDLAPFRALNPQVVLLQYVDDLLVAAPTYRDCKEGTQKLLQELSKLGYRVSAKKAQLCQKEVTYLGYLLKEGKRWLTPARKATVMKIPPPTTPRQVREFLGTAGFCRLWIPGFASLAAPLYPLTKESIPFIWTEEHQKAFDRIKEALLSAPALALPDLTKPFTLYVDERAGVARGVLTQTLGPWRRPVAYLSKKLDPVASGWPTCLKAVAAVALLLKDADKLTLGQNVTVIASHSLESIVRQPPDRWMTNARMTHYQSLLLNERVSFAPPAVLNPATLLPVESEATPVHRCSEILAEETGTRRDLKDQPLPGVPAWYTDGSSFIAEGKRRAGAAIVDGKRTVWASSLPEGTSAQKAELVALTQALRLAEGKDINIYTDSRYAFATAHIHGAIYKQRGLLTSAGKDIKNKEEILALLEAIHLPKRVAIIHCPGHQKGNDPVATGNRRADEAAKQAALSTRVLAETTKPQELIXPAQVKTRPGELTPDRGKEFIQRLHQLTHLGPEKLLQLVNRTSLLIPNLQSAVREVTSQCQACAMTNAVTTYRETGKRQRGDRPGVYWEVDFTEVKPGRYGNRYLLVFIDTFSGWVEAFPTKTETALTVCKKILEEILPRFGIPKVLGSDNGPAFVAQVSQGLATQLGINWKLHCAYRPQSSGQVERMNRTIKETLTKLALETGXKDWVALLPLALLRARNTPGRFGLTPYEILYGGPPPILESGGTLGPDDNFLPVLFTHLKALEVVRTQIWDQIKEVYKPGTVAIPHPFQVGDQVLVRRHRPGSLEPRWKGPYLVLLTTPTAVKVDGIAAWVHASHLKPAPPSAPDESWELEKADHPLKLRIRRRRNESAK
Outline: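 SSV-1 RNA-dependent DNA polymerase purified from tissue culture fluid of 71 AP1 cells. 50 µL reaction containing 20% glycerol, 1 mM DTT, BSA, Tris-HCl pH 7.5, MnCl2, KCl, NaF, [3H]dGTP and poly(2'-O-methylC)·d(pG)12-18. Compound in Me2SO is mixed with enzyme on ice for 10 min before the cocktail is added, then incubated 45 min at 37 °C. Radioactivity in product; 50% inhibitory concentration from triplicate dose–response curves spanning 10^-3 to 10^-7 M.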

[3] = Ability to inhibit mouse alpha DNA polymerase
Outline: (§2)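 Enzyme in 50% glycerol, 1 mM dithiothreitol, 0.5 M KCl and 50 mM Tris-HCl pH 7.5 was premixed with inhibitor in 100% Me2SO and held on ice 10 min. Cocktail (MnCl2, KCl, NaF, BSA, [3H]dGTP, poly(2'-O-methylcytidylic acid)·d(pG)12-18) was then added. Incubation was 45 min at 37 °C.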

[4] = Partition coefficient (logP); conditions: octanol/water
[5] = biological target: Gag-Pol polyprotein (Woolly monkey sarcoma virus, UniProt P03359); test: Ability to inhibit simian sarcoma virus reverse transcriptase; conditions: for pIC50: read-out: IC50
Sequence of Gag-Pol polyprotein (P03359 642-1310 limits assumed): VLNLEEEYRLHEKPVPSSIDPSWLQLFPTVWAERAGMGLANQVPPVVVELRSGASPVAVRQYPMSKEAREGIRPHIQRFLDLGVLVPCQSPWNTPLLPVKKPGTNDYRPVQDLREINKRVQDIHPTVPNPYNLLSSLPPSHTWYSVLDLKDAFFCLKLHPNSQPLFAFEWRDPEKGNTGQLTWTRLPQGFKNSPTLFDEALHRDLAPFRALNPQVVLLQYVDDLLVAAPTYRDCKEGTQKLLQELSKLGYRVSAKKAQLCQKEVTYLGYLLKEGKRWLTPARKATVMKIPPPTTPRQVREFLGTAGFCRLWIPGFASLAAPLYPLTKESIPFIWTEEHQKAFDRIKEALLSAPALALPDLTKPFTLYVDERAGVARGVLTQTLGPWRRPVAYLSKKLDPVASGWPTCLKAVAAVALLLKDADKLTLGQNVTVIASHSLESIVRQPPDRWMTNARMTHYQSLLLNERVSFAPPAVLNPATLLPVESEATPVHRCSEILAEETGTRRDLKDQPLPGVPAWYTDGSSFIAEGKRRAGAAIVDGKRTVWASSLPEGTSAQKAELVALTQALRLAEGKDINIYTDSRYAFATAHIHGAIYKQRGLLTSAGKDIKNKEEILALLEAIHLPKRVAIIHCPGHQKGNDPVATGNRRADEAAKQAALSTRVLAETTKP
Outline: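 Purified SSV-1 RNA-dependent DNA polymerase from 71 AP1 culture fluids, in 20% glycerol, 1 mM dithiothreitol, 1 mg/mL BSA and 50 mM Tris-HCl pH 7.5, was held 10 min on ice with inhibitor in Me2SO. Mn2+/[3H]dGTP cocktail with poly(2'-O-methylcytidylic acid)·d(pG)12-18 template was added, then 45 min at 37 °C. Background-corrected triplicate dose series; the 50% inhibition concentration was extrapolated.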

[6] = The logarithm of the reciprocal of the concentration which produces 50% inhibition of mammalian alpha DNA polymerase.; outline: as §1
[7] = biological target: DNA polymerase beta (Mus musculus, UniProt Q8K409); test: Ability to inhibit mouse beta DNA polymerase; conditions: for pIC50: read-out: IC50; outline: as §2

Log 1/C [1]	Log 1/C [2]	IC50 [3]	logP ([4]; logP)	pIC50 [5]	Log 1/C [6]	IC50 [7]	pIC50 [7]	logP [4]	IC50 [5]	SMILES
2.64	2.64	0.00023 M l-1	0.11	4.89	2.64	0.00037 M l-1	–	–	–	COC1/C=C/OC2(C)Oc3c(C)c(O)c4c(O)c(c(O)cc4c3C2=O)NC(=O)/C(C)=C\C=C\C(C)C(O)C(C)C(O)C(C)C(OC(C)=O)C1C (configuration not stated)
–	–	–	3.36	–	–	–	–	–	–	COC1/C=C/OC2(C)Oc3c(C)c(O)c4c(O)c(c(/C=N/N5CCN(Cc6ccccc6)CC5)cc4c3C2=O)NC(=O)/C(C)=C\C=C\C(C)C(O)C(C)C(O)C(C)C(OC(C)=O)C1C (configuration not stated)
4.89	6	0.000015 M l-1	5.2	6.00	4.94	–	4.89	–	–	CCCCCCCCO/N=C/c1cc2c3c4c(C)c(O)c2c(O)c1NC(=O)/C(C)=C\C=C\C(C)C(O)C(C)C(O)C(C)C(OC(C)=O)C(C)C(OC)/C=C/OC(C)(O4)C3=O (configuration not stated)
–	–	–	6.3	–	–	–	–	–	–	COC1/C=C/OC2(C)Oc3c(C)c(O)c4c(O)c(c(/C=N/N5C(C)CC(Cc6ccccc6)CC5C)cc4c3C2=O)NC(=O)/C(C)=C\C=C\C(C)C(O)C(C)C(O)C(C)C(OC(C)=O)C1C (configuration not stated)
–	–	0.000025 M l-1	6.05	5.19	–	–	4.66	–	–	COC1/C=C/OC2(C)Oc3c(C)c(O)c4c(O)c(c(/C=N/N5CCCCCCCCCCCCCCC5)cc4c3C2=O)NC(=O)/C(C)=C\C=C\C(C)C(O)C(C)C(O)C(C)C(OC(C)=O)C1C (stereo in doubt; 18) [listing 1 of 2 here]
5	5.6	0.000024 M l-1	4.96	5.60	4.62	–	5.00	–	–	COC1/C=C/OC2(C)Oc3c(C)c(O)c4c(O)c(c(/C=N/OC(c5ccccc5)c5ccccc5)cc4c3C2=O)NC(=O)/C(C)=C\C=C\C(C)C(O)C(C)C(O)C(C)C(OC(C)=O)C1C (configuration not stated)
–	–	–	1.12	–	–	–	–	–	–	COC1/C=C/OC2(C)Oc3c(C)c(O)c4c(O)c(c(/C=N/N5CCNCC5)cc4c3C2=O)NC(=O)/C(C)=C\C=C\C(C)C(O)C(C)C(O)C(C)C(OC(C)=O)C1C (configuration not stated)
4.3	5.26	0.000045 M l-1	3.81	5.27	4.35	–	4.30	–	–	COC1/C=C/OC2(C)Oc3c(C)c(O)c4c(O)c(c(/C=N/Nc5ccc([N+](=O)[O-])cc5[N+](=O)[O-])cc4c3C2=O)NC(=O)/C(C)=C\C=C\C(C)C(O)C(C)C(O)C(C)C(OC(C)=O)C1C (configuration not stated)
–	–	–	3.66	–	–	–	–	–	–	CCCCN(CCCC)/N=C/c1cc2c3c4c(C)c(O)c2c(O)c1NC(=O)/C(C)=C\C=C\C(C)C(O)C(C)C(O)C(C)C(OC(C)=O)C(C)C(OC)/C=C/OC(C)(O4)C3=O (configuration not stated)
–	–	0.00034 M l-1	–	4.38	–	0.00015 M l-1	–	–	–	COC1/C=C/OC2(C)Oc3c(C)c(O)c4c(O)c(c(/C=N/N5CCN(C)CC5)cc4c3C2=O)NC(=O)/C(C)=C\C=C\C(C)C(O)C(C)C(O)C(C)C(OC(C)=O)C1C (configuration not stated)
4.66	4.8	0.000047 M l-1	3.71	4.80	4.33	–	4.66	–	–	COC1/C=C/OC2(C)Oc3c(C)c(O)c4c(O)c(c(/C=N/N5C(C)CN(Cc6ccc(C#N)cc6)CC5C)cc4c3C2=O)NC(=O)/C(C)=C\C=C\C(C)C(O)C(C)C(O)C(C)C(OC(C)=O)C1C (configuration not stated)
–	–	–	–	–	–	–	–	4.65	–	COC1/C=C/OC2(C)Oc3c(C)c(O)c4c(O)c(c(/C=N/N5CCCCCCCCCCCC5)cc4c3C2=O)NC(=O)/C(C)=C\C=C\C(C)C(O)C(C)C(O)C(C)C(OC(C)=O)C1C (stereo in doubt; 30)
3.92	5	0.00014 M l-1	3.34	5.00	3.85	0.00012 M l-1	–	–	–	COc1cccc(CN2CCN(/N=C/c3cc4c5c6c(C)c(O)c4c(O)c3NC(=O)/C(C)=C\C=C\C(C)C(O)C(C)C(O)C(C)C(OC(C)=O)C(C)C(OC)/C=C/OC(C)(O6)C5=O)CC2)c1 (configuration not stated)
4.82	6.07	0.0000115 M l-1	6.78	6.07	4.94	–	4.82	–	–	COC1/C=C/OC2(C)Oc3c(C)c(O)c4c(O)c(c(/C=N/NC5CCCCCCCCCCCCCC5)cc4c3C2=O)NC(=O)/C(C)=C\C=C\C(C)C(O)C(C)C(O)C(C)C(OC(C)=O)C1C (configuration not stated)
–	–	–	3.51	–	–	–	–	–	–	CCCCCCN(CCCCCC)/N=C/c1cc2c3c4c(C)c(O)c2c(O)c1NC(=O)/C(C)=C\C=C\C(C)C(O)C(C)C(O)C(C)C(OC(C)=O)C(C)C(OC)/C=C/OC(C)(O4)C3=O (configuration not stated)
5.13	5.49	–	–	–	4.62	–	–	–	–	CCCCCCCCN(CCCCCCCC)/N=C/c1cc2c3c4c(C)c(O)c2c(O)c1NC(=O)/C(C)=C\C=C\C(C)C(O)C(C)C(O)C(C)C(OC(C)=O)C(C)C(OC)/C=C/OC(C)(O4)C3=O (stereo in doubt; 8) [listing 1 of 2 here]
2.96	3.43	0.00076 M l-1	0.78	–	3.12	0.0011 M l-1	–	–	0.00037 M l-1	COC1/C=C/OC2(C)Oc3c(C)c(O)c4c(O)c(ccc4c3C2=O)NC(=O)/C(C)=C\C=C\C(C)C(O)C(C)C(O)C(C)C(OC(C)=O)C1C (configuration not stated)
4.32	5.36	0.000043 M l-1	3.47	5.36	4.36	–	4.32	–	–	CCCCCN(CCCCC)/N=C/c1cc2c3c4c(C)c(O)c2c(O)c1NC(=O)/C(C)=C\C=C\C(C)C(O)C(C)C(O)C(C)C(OC(C)=O)C(C)C(OC)/C=C/OC(C)(O4)C3=O (configuration not stated)
4.8	4.6	0.000165 M l-1	2	4.60	3.78	–	4.80	–	–	COC1/C=C/OC2(C)Oc3c(C)c(O)c4c(O)c(c(/C=N/N5CCN(N)CC5)cc4c3C2=O)NC(=O)/C(C)=C\C=C\C(C)C(O)C(C)C(O)C(C)C(OC(C)=O)C1C (configuration not stated)
–	–	–	2.35	–	–	–	–	–	–	COC1/C=C/OC2(C)Oc3c(C)c(O)c4c(O)c(c(/C=N/N5CCCCC5)cc4c3C2=O)NC(=O)/C(C)=C\C=C\C(C)C(O)C(C)C(O)C(C)C(OC(C)=O)C1C (configuration not stated)
–	–	–	-0.29	–	–	–	–	–	–	NN1CCNCC1
–	–	–	3.6	–	–	–	–	–	–	CCCCCCCCN(CCCCCCCC)/N=C/c1cc2c3c4c(C)c(O)c2c(O)c1NC(=O)/C(C)=C\C=C\C(C)C(O)C(C)C(O)C(C)C(OC(C)=O)C(C)C(OC)/C=C/OC(C)(O4)C3=O (stereo in doubt; 35)
4.72	5.48	–	–	–	4.62	–	–	–	–	COC1/C=C/OC2(C)Oc3c(C)c(O)c4c(O)c(c(/C=N/N5CCCCCCCCCCCC5)cc4c3C2=O)NC(=O)/C(C)=C\C=C\C(C)C(O)C(C)C(O)C(C)C(OC(C)=O)C1C (stereo in doubt; 17) [listing 1 of 2 here]
–	–	–	3.1	–	–	–	–	–	–	COC1/C=C/OC2(C)Oc3c(C)c(O)c4c(O)c(c(/C=N/N5CCCCCCC5)cc4c3C2=O)NC(=O)/C(C)=C\C=C\C(C)C(O)C(C)C(O)C(C)C(OC(C)=O)C1C (configuration not stated)
–	–	0.000024 M l-1	4.75	5.48	–	–	4.72	–	–	COC1/C=C/OC2(C)Oc3c(C)c(O)c4c(O)c(c(/C=N/N5CCCCCCCCCCCC5)cc4c3C2=O)NC(=O)/C(C)=C\C=C\C(C)C(O)C(C)C(O)C(C)C(OC(C)=O)C1C (stereo in doubt; 17) [listing 2 of 2 here]
–	–	–	3.45	–	–	–	–	–	–	COC1/C=C/OC2(C)Oc3c(C)c(O)c4c(O)c(c(/C=N/N5CCCCCCCC5)cc4c3C2=O)NC(=O)/C(C)=C\C=C\C(C)C(O)C(C)C(O)C(C)C(OC(C)=O)C1C (configuration not stated)
–	–	–	–	–	–	–	–	5.55	–	COC1/C=C/OC2(C)Oc3c(C)c(O)c4c(O)c(c(/C=N/N5CCCCCCCCCCCCCCC5)cc4c3C2=O)NC(=O)/C(C)=C\C=C\C(C)C(O)C(C)C(O)C(C)C(OC(C)=O)C1C (stereo in doubt; 31)
–	–	0.000024 M l-1	–	5.49	–	–	5.13	3.62	–	CCCCCCCCN(CCCCCCCC)/N=C/c1cc2c3c4c(C)c(O)c2c(O)c1NC(=O)/C(C)=C\C=C\C(C)C(O)C(C)C(O)C(C)C(OC(C)=O)C(C)C(OC)/C=C/OC(C)(O4)C3=O (stereo in doubt; 8) [listing 2 of 2 here]
–	–	–	2.75	–	–	–	–	–	–	COC1/C=C/OC2(C)Oc3c(C)c(O)c4c(O)c(c(/C=N/N5CCCCCC5)cc4c3C2=O)NC(=O)/C(C)=C\C=C\C(C)C(O)C(C)C(O)C(C)C(OC(C)=O)C1C (configuration not stated)
4.66	5.19	–	–	–	4.6	–	–	–	–	COC1/C=C/OC2(C)Oc3c(C)c(O)c4c(O)c(c(/C=N/N5CCCCCCCCCCCCCCC5)cc4c3C2=O)NC(=O)/C(C)=C\C=C\C(C)C(O)C(C)C(O)C(C)C(OC(C)=O)C1C (stereo in doubt; 18) [listing 2 of 2 here]
